Bounds are passed on as bounds.

This note sets out measurements from ChEMBL document CHEMBL1142308, “Synthesis and structure-activity relationships of N-(3-phenylpropyl)-N'-benzylpiperazines: Potent ligands for sigma1 and sigma2 receptors” (Bioorg Med Chem, 2008).

Test [1] addresses T1, Sigma non-opioid intracellular receptor 1 (Cavia porcellus, UniProt Q60492). Put plainly: Displacement of [3H](+)-PTZ from sigma1 receptor in Hartley guinea pig brain.
The nature of test [2]: Displacement of [3H]DTG from sigma2 receptor in Hartley guinea pig brain. On the set-up: species or system Cavia porcellus. (In general: Loss of bound radioactivity is the signal in a displacement assay; it reports binding, not function.)
Test [3] deals with Delta-type opioid receptor (Mus musculus) (UniProt P32300). Put plainly: Displacement of [3H]NTI from delta opioid receptor in mouse brain. It counts as tissue-based. The arrangement: concentration or dose not given beside the values. In a few lines: (§1)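 Brain membranes came from guinea pig for mu and kappa and from mouse for delta. Radioligands were [3H]DAMGO (mu), [3H]NTI (delta) and [3H]U69,593 (kappa). The read-out is percent displacement of radioligand binding at a single concentration of 1–2 of test compound.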
Chain of Delta-type opioid receptor (Mus musculus) (P32300 whole entry): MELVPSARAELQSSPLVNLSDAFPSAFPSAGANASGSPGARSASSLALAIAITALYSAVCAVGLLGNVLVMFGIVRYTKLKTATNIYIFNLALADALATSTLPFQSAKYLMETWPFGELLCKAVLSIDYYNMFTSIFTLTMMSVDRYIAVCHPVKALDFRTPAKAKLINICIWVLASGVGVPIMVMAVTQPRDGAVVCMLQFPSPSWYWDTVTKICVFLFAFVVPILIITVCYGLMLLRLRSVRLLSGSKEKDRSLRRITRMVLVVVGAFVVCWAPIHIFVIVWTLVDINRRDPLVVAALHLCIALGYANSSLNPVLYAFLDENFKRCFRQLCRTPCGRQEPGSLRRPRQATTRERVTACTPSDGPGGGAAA

The target of test [4] is Mu-type opioid receptor (Cavia porcellus) (UniProt P97266). The test can be described thus: Displacement of [3H]DAMGO from mu opioid receptor in guinea pig brain. On the set-up: concentration or dose not given beside the values. In a few lines: as §1
Chain of Mu-type opioid receptor (Cavia porcellus) (P97266 whole entry): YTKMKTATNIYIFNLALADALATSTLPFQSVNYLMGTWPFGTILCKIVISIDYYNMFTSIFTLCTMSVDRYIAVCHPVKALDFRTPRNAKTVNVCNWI
Test [5] has as its target Kappa-type opioid receptor (Cavia porcellus) (UniProt P41144). The test can be described thus: Displacement of [3H]U69593 from kappa opioid receptor in guinea pig brain. The arrangement: concentration or dose not given beside the values. In a few lines: as §1
Test [6] is filed under the species Cavia porcellus. Put plainly: Ratio of Ki for sigma2 receptor in Hartley guinea pig brain to Ki for sigma1 receptor in Hartley guinea pig brain. An outline of the steps:
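Selectivity is expressed as the sigma2/sigma1 Ki ratio. The sigma1 Ki comes from [3H](+)-pentazocine displacement and the sigma2 Ki from [3H]DTG displacement, both in guinea pig brain. Each Ki is from Cheng-Prusoff, using Kd 2.3 nM and 23.9 nM respectively, with duplicates repeated 3–6 times.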

Test [7] can be described thus: Binding affinity to sigma receptor.
In test [8] the target is T2, 5-hydroxytryptamine receptor 1A (Homo sapiens, UniProt P08908).
T2 sequence (P08908 whole entry): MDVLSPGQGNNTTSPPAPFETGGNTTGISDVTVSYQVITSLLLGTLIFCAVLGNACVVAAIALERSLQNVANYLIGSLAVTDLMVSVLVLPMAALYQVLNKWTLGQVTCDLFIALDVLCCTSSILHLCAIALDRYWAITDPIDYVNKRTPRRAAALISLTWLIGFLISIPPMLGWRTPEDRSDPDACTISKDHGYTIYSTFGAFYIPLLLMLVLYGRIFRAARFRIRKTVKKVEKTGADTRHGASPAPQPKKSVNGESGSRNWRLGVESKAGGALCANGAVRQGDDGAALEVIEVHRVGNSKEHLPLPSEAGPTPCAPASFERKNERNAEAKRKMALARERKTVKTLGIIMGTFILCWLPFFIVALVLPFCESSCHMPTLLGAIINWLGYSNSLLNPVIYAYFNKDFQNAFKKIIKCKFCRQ
Put plainly: Binding affinity to 5HT1A receptor.

Test [9] concerns the target D(2) dopamine receptor (Homo sapiens, UniProt P14416). Put plainly: Binding affinity to dopamine D2 receptor.
For test [10], the target named is T1, Sigma non-opioid intracellular receptor 1. Put plainly: Displacement of [3H]pentazocine from sigma1 receptor in guinea pig membrane. It counts as cell membranes.
The target is the same in test [11]. Put plainly: Displacement of [3H]pentazocine from sigma1 receptor in guinea pig membrane in presence of phenytoin. Type of test: cell membranes. An outline of the steps:
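[3H](+)-pentazocine sigma1 binding run as the standard assay, but with phenytoin in 0.15 M NaOH vehicle added to every tube; parallel controls received NaOH only. Trials performed in duplicate, 3–5 trials; ratio of IC50 with versus without phenytoin used for agonist/antagonist profiling.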

The target in test [12] is Sigma non-opioid intracellular receptor 1 (Cavia porcellus) (UniProt Q60492). The test can be described thus: Ratio of IC50 for sigma1 receptor in absence of phenytoin to in presence of phenytoin in guinea pig membrane. It counts as cell membranes. In a few lines:
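Sigma1 competition binding against [3H](+)-pentazocine in guinea pig brain homogenates, with phenytoin in 0.15 M NaOH vehicle added to every tube, alongside controls given only 0.15 M NaOH. Incubation medium was pH 7.44 at 37 °C with the NaOH additions. Ratio is IC50 without phenytoin over IC50 with it. Run in duplicate, repeated 3–6 times.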

T1 sequence (Q60492 whole entry): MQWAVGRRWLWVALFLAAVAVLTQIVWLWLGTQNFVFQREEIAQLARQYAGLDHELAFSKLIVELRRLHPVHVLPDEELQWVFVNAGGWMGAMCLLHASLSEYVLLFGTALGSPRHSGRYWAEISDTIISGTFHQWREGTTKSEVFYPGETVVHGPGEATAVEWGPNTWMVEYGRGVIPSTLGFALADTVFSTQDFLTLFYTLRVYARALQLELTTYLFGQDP
Chain of Kappa-type opioid receptor (Cavia porcellus) (P41144 whole entry): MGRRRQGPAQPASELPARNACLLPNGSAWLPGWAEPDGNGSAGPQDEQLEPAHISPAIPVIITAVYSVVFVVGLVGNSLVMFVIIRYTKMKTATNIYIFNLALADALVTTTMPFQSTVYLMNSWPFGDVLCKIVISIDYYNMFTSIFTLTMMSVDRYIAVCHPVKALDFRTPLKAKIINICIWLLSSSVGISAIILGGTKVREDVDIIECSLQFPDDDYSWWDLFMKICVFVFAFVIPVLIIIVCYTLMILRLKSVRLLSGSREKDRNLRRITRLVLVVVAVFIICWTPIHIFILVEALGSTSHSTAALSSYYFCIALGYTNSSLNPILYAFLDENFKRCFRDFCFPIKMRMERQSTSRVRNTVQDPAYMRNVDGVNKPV
Chain of Sigma non-opioid intracellular receptor 1 (Cavia porcellus) (Q60492 whole entry): as the sequence (Q60492 whole entry) above
Chain of D(2) dopamine receptor (P14416 whole entry): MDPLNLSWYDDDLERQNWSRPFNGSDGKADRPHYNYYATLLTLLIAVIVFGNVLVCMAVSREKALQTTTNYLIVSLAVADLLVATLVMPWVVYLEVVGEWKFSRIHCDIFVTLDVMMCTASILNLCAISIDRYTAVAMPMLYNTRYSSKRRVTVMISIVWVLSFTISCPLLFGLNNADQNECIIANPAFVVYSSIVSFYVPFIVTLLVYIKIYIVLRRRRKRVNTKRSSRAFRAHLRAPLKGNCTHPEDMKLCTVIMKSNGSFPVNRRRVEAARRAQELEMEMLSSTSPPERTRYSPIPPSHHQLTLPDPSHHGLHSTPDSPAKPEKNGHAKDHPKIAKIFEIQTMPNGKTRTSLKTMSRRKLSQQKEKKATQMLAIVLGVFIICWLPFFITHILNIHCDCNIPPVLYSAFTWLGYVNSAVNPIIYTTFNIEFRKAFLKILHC

Take `Fc1cccc(CN2CCN(CCCc3ccccc3)CC2)c1`: the Ki (in general, a measure of affinity in units of concentration, obtained from inhibition or displacement) in [1] was 1.36 nM; in test [2], 13.8 nM. For the same molecule, the Activity in test [3], in [4] and in test [5] was less than 5% in each case. The Ratio Ki in [6] was 10.2.
For the molecule `COc1cccc(CN2CCN(CCCc3ccccc3)CC2)c1`, the Ki in [1] is 0.87 nM; in [2], 14.2 nM. Also, the Activity in [3], in test [4] and in [5] was less than 5% in each case. In addition, in test [6], the Ratio Ki is 16.3.
In [2], `COc1ccc(CCN2CCN(CCCc3ccccc3)CC2)cc1OC` [[11C]SA4503] had a Ki of 89.5 nM.
As to `O=[N+]([O-])c1cccc(CN2CCN(CCCc3ccccc3)CC2)c1`, the Ki in test [1] amounted to 0.93 nM; in test [2], 1.59 nM. The Activity in [3], in [4] and in test [5] was less than 5% throughout. For the same molecule, the Ratio Ki in test [6] was 1.7.
`c1ccc(CCCN2CCN(Cc3ccccc3)CC2)cc1`: the inhibitory constant (Ki) is 0.66 nM in test [1] and 34.3 nM in test [2]. The Activity in test [3], in [4] and in [5] was less than 5% throughout. For the same molecule, the Ratio Ki in test [6] was found to be 52. The concentration for half-maximal inhibition (IC50) (as a rule, the concentration needed to halve the response being measured) was 20 nM in [7]; more than 100 nM in test [8]; more than 100 nM in test [9]; 1.47 nM in test [10]; 1.89 nM in test [11]. In addition, the Ratio IC50 in test [12] was 0.8.
With `COc1ccc2c(c1)[C@]13CCCC[C@@H]1[C@H](C2)N(C)CC3` [DEXTROMETHORPHAN], the half-inhibitory concentration (IC50) in test [10] was 232 nM; in test [11] it was 15.2 nM.
On to `Cc1ccc(CN2CCN(CCCc3ccccc3)CC2)cc1`, for which the Ki was found to be 1.17 nM in test [1] and 17.5 nM in test [2]. Moreover, the Activity in [3], in test [4] and in test [5] was less than 5% throughout. Further, the Ratio Ki in test [6] turned out to be 15.
For `O=[N+]([O-])c1ccccc1CN1CCN(CCCc2ccccc2)CC1`, the values for the Ki in [1] and in [2] were 2.8 nM and 3.79 nM, respectively. The Activity in test [3], in test [4] and in [5] was less than 5% in each case. The Ratio Ki in test [6] turned out to be 1.4.
For the molecule `COc1ccc(CN2CCN(CCCc3ccccc3)CC2)cc1`, the inhibition constant Ki in test [1] was found to be 0.76 nM; in test [2] it was 32.8 nM. Moreover, the Activity in [3], in [4] and in test [5] was less than 5% each time. Moreover, the Ratio Ki in test [6] was 43.2.
Turning to `Ic1cccc(CN2CCN(CCCc3ccccc3)CC2)c1`, the inhibition constant Ki was found to be 0.39 nM in test [1] and 1.03 nM in [2]. Besides, the Activity in test [3], in test [4] and in test [5] was less than 5% throughout. Besides, in test [6], the Ratio Ki is 2.6.
Consider `Brc1ccccc1CN1CCN(CCCc2ccccc2)CC1`, for which the Ki in test [1] worked out at 0.6 nM; in test [2] it was 4.12 nM. Also, the Activity in [3], in test [4] and in test [5] was less than 5% in each case. Further, the Ratio Ki in test [6] was 6.9.
Turning to `O=[N+]([O-])c1ccc(CN2CCN(CCCc3ccccc3)CC2)cc1`, the inhibition constant (Ki) in test [1] is 0.37 nM; in [2] it was 3.29 nM. Further, the Activity in test [3], in [4] and in test [5] was less than 5% each time. Further, the Ratio Ki in test [6] amounted to 8.9.
